Calls of active or inactive are those of the source.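 Rule for the calls, unless noted: active = viability at or below 10% of carrier control in both of two separate runs; inconclusive = viability at or below 10% in only one of the two runs; inactive = the rest.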
Assays:
[1] = reducers of endogenous Her2 protein level, primary screen, SKBR3 breast tumor cells, AlphaScreen, ATP viability (AID 461;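 active = Her2 level under about 52% in both replicate screens, with viability over 70% of control, limit read from the data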;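 for Her2 level: lower value means less Her2 protein in the cells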;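 for viability: percent of carrier control wells set as 100% viability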); conditions: 18-24 h, measured here: SKBR3 viability, ATP luminescence, at 10 µM
[2] = molecular target: Receptor tyrosine-protein kinase erbB-2 (Homo sapiens) (UniProt P04626); experiment: as above; conditions: 18-24 h, at 10 µM, stronger effect = lower value
[3] = SK-BR-3 cell growth inhibitors, pilot screen, 24 h, human (AID 572); conditions: SK-BR-3 viability, CellTiter-Glo luminescence, at 10 µM, stronger effect = lower value;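 note: compound exposure lasted between 18 and 24 h rather than exactly 24 h; 100% = carrier-treated control wells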
[4] = HUVEC growth inhibition – cell-based, human, primary screen (AID 575;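 active = viability at or below 30% in both replicate assays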;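 note: 100% = median of untreated cell wells with 0.1% DMSO on each plate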); conditions: HUVEC proliferation, CellTiter-Glo luminescence, 72 h; at 10 µM; stronger effect = lower value
Summary of the method: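 Test system: HUVEC primary cells. Quantity: 1250 endothelial cells in each well. Dosing: single-point 10 µM, DMSO 0.1% final. Incubation: 72 h treatment at 37 °C. Measured by: CTG luminescence. Control set: DMSO cell controls and MePR drug controls. Plate: collagen-coated 384-well format.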

[5] = growth inhibitors of H69AR lung tumor, primary screen, human, duplicate replicates (AID 580;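 active = viability at or under a set limit in both replicates, limit being median viability minus 3 SD, cut at about 48% in these data, passing the limit was not always enough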;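 note: 100% = mean luminescence of untreated wells and 0% = no signal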); conditions: H69AR lung tumor cells viability, ATP luminescence, 72 h; at 10 µM; stronger effect = lower value
[6] = reversal of MRP1-mediated doxorubicin resistance, pilot screen, H69AR cells, doxorubicin co-treatment (AID 601;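 active = viability loss from added drug above about 55%, and viability with drug at most 40%, in both replicates, limit read from the data, passing the limit was not always enough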); conditions: CellTiter-Glo, 72 h, at 10 µM; for differential viability (reversal): stronger effect = higher value
[7] = 384-well plate pilot, post-Golgi transport modulator project, inhibition of yeast transport mutant growth (AID 636; in the data active = inhibition above about 31%); conditions: absorbance 615 nm, about 18 h, stronger effect = higher value
[8] = growth suppression of yeast trafficking mutant, preliminary HTS, modulators of trafficking downstream of Golgi apparatus project, 1536-format plate, OD 615 nm (AID 637; in the data active = inhibition above about 30%); conditions: yeast transport mutant growth, absorbance 615 nm, 18 h; stronger effect = higher value
[9] = H69AR cells + 2 uM doxorubicin, measured here: viability with 2 uM doxorubicin, stronger effect = lower value
[10] = H69AR cells, compound alone cytotoxicity

Sequence of Receptor tyrosine-protein kinase erbB-2 (Homo sapiens) (P04626 whole entry, looked up): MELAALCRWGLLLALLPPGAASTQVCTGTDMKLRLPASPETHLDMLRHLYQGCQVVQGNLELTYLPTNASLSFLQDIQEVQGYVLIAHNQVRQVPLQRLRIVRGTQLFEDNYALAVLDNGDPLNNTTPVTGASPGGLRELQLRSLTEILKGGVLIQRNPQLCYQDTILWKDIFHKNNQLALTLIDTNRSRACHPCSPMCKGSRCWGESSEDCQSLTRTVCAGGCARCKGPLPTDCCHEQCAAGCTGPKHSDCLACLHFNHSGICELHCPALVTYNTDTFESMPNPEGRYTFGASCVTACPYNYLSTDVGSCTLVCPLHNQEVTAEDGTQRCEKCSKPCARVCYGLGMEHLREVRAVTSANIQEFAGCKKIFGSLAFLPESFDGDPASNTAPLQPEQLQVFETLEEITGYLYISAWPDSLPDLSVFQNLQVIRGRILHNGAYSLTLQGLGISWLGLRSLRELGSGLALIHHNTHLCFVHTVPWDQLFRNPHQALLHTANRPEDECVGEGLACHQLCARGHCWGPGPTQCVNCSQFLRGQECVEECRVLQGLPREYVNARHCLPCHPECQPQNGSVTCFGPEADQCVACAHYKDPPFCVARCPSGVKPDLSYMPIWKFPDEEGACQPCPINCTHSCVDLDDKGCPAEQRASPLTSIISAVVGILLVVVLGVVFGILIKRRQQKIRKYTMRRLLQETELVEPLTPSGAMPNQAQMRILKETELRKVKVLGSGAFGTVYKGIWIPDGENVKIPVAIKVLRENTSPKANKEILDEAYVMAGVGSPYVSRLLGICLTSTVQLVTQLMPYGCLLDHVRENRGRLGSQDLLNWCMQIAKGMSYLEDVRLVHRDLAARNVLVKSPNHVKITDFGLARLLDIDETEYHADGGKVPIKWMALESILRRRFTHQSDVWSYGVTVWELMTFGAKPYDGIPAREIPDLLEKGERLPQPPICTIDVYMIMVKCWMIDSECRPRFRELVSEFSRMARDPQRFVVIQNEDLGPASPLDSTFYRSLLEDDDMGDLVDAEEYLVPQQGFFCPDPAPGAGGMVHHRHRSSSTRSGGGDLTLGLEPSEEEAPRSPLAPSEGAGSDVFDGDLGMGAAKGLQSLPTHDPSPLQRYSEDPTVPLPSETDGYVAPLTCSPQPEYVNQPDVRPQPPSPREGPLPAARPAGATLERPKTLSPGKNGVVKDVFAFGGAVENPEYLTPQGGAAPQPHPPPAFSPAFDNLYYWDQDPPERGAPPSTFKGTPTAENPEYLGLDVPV

| Structure (SMILES) | viability [1] [%] | Her2 level [2] | viability [3] | viability [4] | viability [5] | differential viability (reversal) ([6]; H69AR cells + 2 uM doxorubicin) | viability [6, 9] [%] | viability [6, 10] [%] | inhibition [7] | inhibition [8] |
| --- | --- | --- | --- | --- | --- | --- | --- | --- | --- | --- |
| CCOC(=O)C1CCN(c2nc3ccccc3nc2C(C#N)C(=O)OC(C)C)CC1 (stereo not given) | 95 | 124% (inactive) | 95% (inactive) | 83.9% (inactive) | 84.2% (inactive) | -3.45% (inactive) | 87.6 | 84.2 | 1.37% (inactive) | 4.6% (inactive) |
| COC(=O)[C@H](CCSC)NC(=O)Nc1cc(C)ccc1C | 124 | 89% (inactive) | 124% (inactive) | 84.1% (inactive) | 82.2% (inactive) | -7.82% (inactive) | 90 | 82.2 | -6.22% (inactive) | 5.71% (inactive) |
| Cc1cc(C)n(C(=O)CCCCCC(=O)n2nc(C)cc2C)n1 | 116 | 86.5% (inactive) | 116% (inactive) | 105% (inactive) | 105% (inactive) | 10.8% (inactive) | 94.5 | 105 | -9.32% (inactive) | -2.86% (inactive) |
| CCOC(=O)Cc1csc(NC(=O)CSc2nnc(-c3ccncc3)n2Cc2ccco2)n1 | 107 | 82.5% (inactive) | 107% (inactive) | 94.1% (inactive) | 97.6% (inactive) | 7.66% (inactive) | 89.9 | 97.6 | -5.14% (inactive) | 5.24% (inactive) |
| CC1Cc2ccccc2N1C(=O)CSc1nc2ccccc2n1CC(=O)N1CCOCC1 (stereo not given) | 97 | 91% (inactive) | 97% (inactive) | 94% (inactive) | 97.8% (inactive) | 7% (inactive) | 90.8 | 97.8 | -6.13% (inactive) | 3.77% (inactive) |
| CCOC(=O)CC(NS(=O)(=O)c1ccc(NC(C)=O)cc1)c1ccc(OCC)cc1 (stereo not given) | 115 | 100% (inactive) | 115% (inactive) | 110% (inactive) | 90.9% (inactive) | -2.94% (inactive) | 93.9 | 90.9 | -7.63% (inactive) | -4.91% (inactive) |
| CCOC(=O)C1(C(=O)OCC)C(c2ccccc2)CC(O)N1C(C)=O (stereo not given) | 116 | 95% (inactive) | 116% (inactive) | 89.1% (inactive) | 86.2% (inactive) | 6.16% (inactive) | 80 | 86.2 | -6.18% (inactive) | 2.54% (inactive) |
| Cc1nnc(NC(=O)CSc2nnc(-c3ccc(S(=O)(=O)N4CCCC4)cc3)n2C)s1 | 93 | 88.5% (inactive) | 93% (inactive) | 104% (inactive) | 99% (inactive) | 6.45% (inactive) | 92.6 | 99 | -2.8% (inactive) | -2.1% (inactive) |
| c1ccc(-c2n[nH]c3ccccc23)cc1 | 118 | 85% (inactive) | 118% (inactive) | 84.9% (inactive) | 103% (inactive) | 11.4% (inactive) | 91.9 | 103 | -3.55% (inactive) | 2.1% (inactive) |
| COc1cccc(OCCn2ccnc2)c1 | 90.5 | 104% (inactive) | 90.5% (inactive) | 89.6% (inactive) | 89.4% (inactive) | -3.7% (inactive) | 93.1 | 89.4 | -4.93% (inactive) | -9.21% (inactive) |
| CCn1c(SCC(=O)Nc2cc(C)on2)nc2sc3c(c2c1=O)CCCC3 | 91 | 76.5% (inactive) | 91% (inactive) | 84.5% (inactive) | 12.6% (active) | 2.02% (inactive) | 10.6 | 12.6 | -4.93% (inactive) | 7.78% (inactive) |
| COc1ccc(S(=O)(=O)N(CCN2CCOCC2)Cc2cc(OC)ccc2OC)cc1 | 91 | 88.5% (inactive) | 91% (inactive) | 96.2% (inactive) | 70% (inactive) | 3.16% (inactive) | 66.8 | 70 | -3.25% (inactive) | -5.08% (inactive) |
| N#Cc1cnn(Cc2ccc(Cl)cc2)c1N | 92 | 97.5% (inactive) | 92% (inactive) | 92.7% (inactive) | 95.4% (inactive) | 10.4% (inactive) | 84.9 | 95.4 | -7.03% (inactive) | -7.21% (inactive) |
| Cc1cc(NC(=O)CSc2nccn2-c2ccc(Cl)cc2)no1 | 91.5 | 103% (inactive) | 91.5% (inactive) | 111% (inactive) | 106% (inactive) | 28% (inactive) | 78.1 | 106 | -1.56% (inactive) | -2.38% (inactive) |
| C=CCSc1nc2c(c(=O)[nH]c(=O)n2C)n1CC | 78.5 | 74% (inactive) | 78.5% (inactive) | 85.7% (inactive) | 93.2% (inactive) | 7.82% (inactive) | 85.3 | 93.2 | -5.54% (inactive) | -3.11% (inactive) |
| Cc1occc1C(=O)Nc1cccc2ccccc12 | 86 | 75.5% (inactive) | 86% (inactive) | 62.9% (inactive) | 73.2% (inactive) | -12.8% (inactive) | 86.1 | 73.2 | -1.84% (inactive) | 1.77% (inactive) |
| CCOC(=O)CSc1nnc(CNC(=O)c2cccs2)n1-c1cc(OC)ccc1OC | 96.5 | 94% (inactive) | 96.5% (inactive) | 113% (inactive) | 99.3% (inactive) | 11.1% (inactive) | 88.3 | 99.3 | -6.32% (inactive) | -0.55% (inactive) |
| Cc1ccccc1-c1nc(CS(=O)(=O)CC(=O)NCc2ccccc2)c(C)o1 | 93.5 | 100% (inactive) | 93.5% (inactive) | 87.8% (inactive) | 96.5% (inactive) | 6.09% (inactive) | 90.4 | 96.5 | -7.07% (inactive) | -2.3% (inactive) |
| CC1CCC(NC(=O)C2CCN(c3cnccn3)CC2)CC1 (stereo not given) | 96 | 95% (inactive) | 96% (inactive) | 88.6% (inactive) | 92.5% (inactive) | 11.3% (inactive) | 81.2 | 92.5 | -1.76% (inactive) | -2.7% (inactive) |
| COc1ccc(N2CCN(C(=O)CCNS(=O)(=O)c3ccc(Br)s3)CC2)cc1 | 64 | 91.5% (inactive) | 64% (inactive) | 80.1% (inactive) | 88.7% (inactive) | -3.66% (inactive) | 92.3 | 88.7 | -4.55% (inactive) | 6.72% (inactive) |
| Cc1nc(C)c2c(c1C(F)(F)F)-c1ccccc1C2(F)F | 98 | 98% (inactive) | 98% (inactive) | 102% (inactive) | 105% (inactive) | 16.4% (inactive) | 88.9 | 105 | -4.4% (inactive) | -5.08% (inactive) |
| CN(C)CC(=O)N1c2ccccc2CCc2ccc(NC(=O)c3ccc(N)cc3)cc21 | 103 | 102% (inactive) | 103% (inactive) | 82.1% (inactive) | 83.8% (inactive) | -4.88% (inactive) | 88.7 | 83.8 | -5.79% (inactive) | 4.26% (inactive) |
| CCOC(=O)CCNC(=O)Nc1ccc2nc(C)n(Cc3ccccc3Cl)c(=O)c2c1 | 87 | 110% (inactive) | 87% (inactive) | 92.9% (inactive) | 94.9% (inactive) | 7.92% (inactive) | 87 | 94.9 | -0.92% (inactive) | 1.67% (inactive) |
| CCOC(=O)c1sc2nc(SCC#N)n(CCCN3CCCC3=O)c(=O)c2c1C | 80.5 | 73% (inactive) | 80.5% (inactive) | 68% (inactive) | 75.8% (inactive) | -8.2% (inactive) | 84 | 75.8 | -5% (inactive) | -1.48% (inactive) |
| CCCS(=O)(=O)C(=C1Nc2ccccc2N1)S(=O)(=O)CCC | 105 | 97.5% (inactive) | 105% (inactive) | 93.4% (inactive) | 103% (inactive) | 12.9% (inactive) | 89.8 | 103 | -5.68% (inactive) | 4.13% (inactive) |
| CCCn1c(SCC(=O)NC(C)(C)C)nnc1C(C)C | 110 | 79.5% (inactive) | 110% (inactive) | 95.9% (inactive) | 93% (inactive) | 3.9% (inactive) | 89.1 | 93 | -4.32% (inactive) | 17.6% (inactive) |
| COc1cccc(OC)c1C(=O)N1CCOCC1 | 100 | 87.5% (inactive) | 100% (inactive) | 92.1% (inactive) | 100% (inactive) | 15% (inactive) | 85.1 | 100 | -1.84% (inactive) | -0.81% (inactive) |
| O=C(COC(=O)Cc1cccc(C(F)(F)F)c1)NCC1CCCO1 (stereo not given) | 94 | 98.5% (inactive) | 94% (inactive) | 96.5% (inactive) | 96.4% (inactive) | 22.8% (inactive) | 73.5 | 96.4 | -5.13% (inactive) | -4.36% (inactive) |
